SUMO1 PPI mod: modulators of human SUMO1-mediated protein-protein interactions | P63165 | SUMO1 binding to a labelled peptide, TR-FRET, 1 h | inhibition, % at 20 µM | 360,000 tested, 0.33% active | AID 602429; in the data active means inhibition above about 37%
Target sequence (P63165 whole entry, looked up): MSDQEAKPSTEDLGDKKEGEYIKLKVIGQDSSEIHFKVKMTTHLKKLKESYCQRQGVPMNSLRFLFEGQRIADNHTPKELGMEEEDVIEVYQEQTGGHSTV
Scp-1 inhibitor: inhibitors of human Scp-1 phosphatase. Q9GZU7. Recombinant Scp1, phosphopeptide, malachite green phosphate absorbance. inhibition, % at 20 µM. 340,000 tested, 0.88% active. AID 493091;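 active means inhibition above about 50% at 20 µM, limit read from the data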
Target sequence (Q9GZU7 76-261 limits assumed): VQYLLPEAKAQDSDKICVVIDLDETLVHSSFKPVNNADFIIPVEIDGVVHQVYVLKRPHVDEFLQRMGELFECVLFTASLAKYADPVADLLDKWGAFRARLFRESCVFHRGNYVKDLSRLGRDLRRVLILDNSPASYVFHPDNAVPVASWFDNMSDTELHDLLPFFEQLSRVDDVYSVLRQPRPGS
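Test system: SCP-1 phosphatase catalytic domain, residues 76-261; measured by: colorimetric phosphate reagent with accelerator and stabiliser, absorbance at 630 nm; timing: enzyme reaction 45 min at room temperature, colour 5 min, stabilisation 30 min; also added: Phosphorylated 17-residue peptide substrate; compound dosing: one concentration, 20 µM, with 1.0% DMSO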
Casp6 inh: blocks human caspase-6 cleavage activity; 350,000 tested, 0.53% active; P55212; purified caspase-6, Z-VEID-R110 cleavage fluorescence; inhibition, % at 12.5 µM;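 active means mean inhibition across replicates at least about 35%, with every replicate also reaching that limit, limit read from the data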
Target sequence (P55212 24-179 limits assumed): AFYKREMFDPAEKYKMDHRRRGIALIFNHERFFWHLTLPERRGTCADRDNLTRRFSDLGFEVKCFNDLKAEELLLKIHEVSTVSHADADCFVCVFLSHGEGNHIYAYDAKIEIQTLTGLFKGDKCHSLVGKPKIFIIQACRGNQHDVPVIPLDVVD
Target sequence (P55212 194-293 limits assumed): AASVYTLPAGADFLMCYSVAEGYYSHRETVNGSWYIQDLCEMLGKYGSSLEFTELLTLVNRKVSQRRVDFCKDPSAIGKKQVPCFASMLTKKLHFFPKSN
STEP inh: blocks human striatal-enriched tyrosine phosphatase | P54829 | recombinant STEP, OMFP fluorogenic substrate, fluorescence | inhibition, % at 20 µM | 360,000 tested, 0.25% active;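 active means inhibition at 20 µM, scaled per plate between control wells, above about 37%, limit read from the data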
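System: STEP phosphatase, cell-free reaction; Buffer or medium: Bis-Tris pH 6.0 buffer with DTT, detergent; Incubation: 20 min at room temperature, dark; Measured by: fluorescence, 480/540 nm.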
LMPTP block: blocks human LMPTP phosphatase; P24666; recombinant LMPTP-A, OMFP fluorogenic substrate, fluorescence intensity; inhibition, % at 20 µM; 360,000 tested, 0.22% active; AID 651560;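 active means compounds that cut the enzyme signal by at least half of the control window in the single-dose screen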
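Test system – LMPTP-A phosphatase enzyme · Quantity – 0.625 nM LMPTP-A final · Reagent – OMFP substrate, 400 µM final · Dosing – one test concentration per compound, 20 µM, with 3% DMSO overall · Timing – 50 min enzyme reaction at room temperature, protected from light · Detection – fluorescence intensity · Controls – substrate-only low control, DMSO enzyme-plus-substrate high control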
DNMT1 block: blocks human DNA methyltransferase DNMT1 | P26358 | DNMT1 molecular beacon, Hinp1I cleavage, fluorescence | inhibition (reported as % activation of signal), % at 10 µM | 360,000 tested, 0.83% active; in the data active means inhibition above about 50%
Hits are given with their value. Compounds with a hit are over-represented: about 1.7% of the library has one in this group of screens.

Results for CC(C)N1C(=O)S/C(=C\c2ccc(-c3ccc(Cl)c(C(=O)O)c3)o2)C1=O ?
SUMO1 PPI mod: inactive; Scp-1 inhibitor: 67.6; Casp6 inh: inactive; STEP inh: inactive; LMPTP block: inactive; DNMT1 block: inactive

How did COc1ccccc1CNc1nc(Nc2cccc(-c3cnco3)c2)c2sccc2n1 do in these assays?
SUMO1 PPI mod: inactive; Casp6 inh: inactive; STEP inh: inactive; LMPTP block: 51; DNMT1 block: inactive

What do the screens show for `O=C(NNC(=O)c1ccc(-c2ccccc2)cc1)Nc1ccccc1F`?
SUMO1 PPI mod: inactive; Scp-1 inhibitor: inactive; Casp6 inh: inactive; STEP inh: inactive; LMPTP block: inactive; DNMT1 block: inactive

Results for CCOC(=O)Cc1nnc(NC(=O)C(CC)Sc2nc(C)cc(=O)[nH]2)s1 (stereo unspecified) ?
SUMO1 PPI mod: inactive; Scp-1 inhibitor: inactive; Casp6 inh: 43; STEP inh: inactive; LMPTP block: inactive; DNMT1 block: inactive

What do the screens show for `COC(=O)[C@H](Cc1c[nH]c2ccccc12)NC(=O)Cc1c[nH]c2ccccc12`?
SUMO1 PPI mod: inactive; Scp-1 inhibitor: inactive; Casp6 inh: inactive; STEP inh: inactive; LMPTP block: inactive; DNMT1 block: inactive

Results for O=c1oc2c(O)c(O)cc3c(=O)oc4c(O)c(O)cc1c4c23 ?
SUMO1 PPI mod: 94; Scp-1 inhibitor: 96; STEP inh: 99; LMPTP block: 86; DNMT1 block: 88

How did Cc1cc2c(NC(=O)Nc3ccc(C(F)(F)F)cc3)cccc2nn1 do in these assays?
SUMO1 PPI mod: inactive; Scp-1 inhibitor: inactive; Casp6 inh: 53.8; STEP inh: inactive; LMPTP block: inactive; DNMT1 block: inactive

What do the screens show for `CCc1ccc(S(=O)(=O)/N=C2\C=C(Nc3cccc(C(=O)O)c3)C(=O)c3ccccc32)cc1`?
SUMO1 PPI mod: inactive; Scp-1 inhibitor: inactive; Casp6 inh: 99.5; STEP inh: inactive; LMPTP block: inactive; DNMT1 block: 63.6

What do the screens show for `Brc1ccc(C2=CC(c3cccs3)n3ncnc3N2)cc1` (stereo unspecified)?
SUMO1 PPI mod: inactive; Scp-1 inhibitor: inactive; STEP inh: inactive; LMPTP block: inactive; DNMT1 block: 66

What do the screens show for `COc1ccc(C(=O)/C(C#N)=N/Nc2ccccc2[N+](=O)[O-])cc1`?
SUMO1 PPI mod: inactive; Scp-1 inhibitor: inactive; Casp6 inh: inactive; STEP inh: inactive; LMPTP block: inactive; DNMT1 block: inactive

What do the screens show for `CN(C)C(CNC(=O)C1CCN(S(=O)(=O)c2cccc(C(F)(F)F)c2)CC1)c1ccccc1` (stereo unspecified)?
SUMO1 PPI mod: inactive; Scp-1 inhibitor: inactive; Casp6 inh: inactive; STEP inh: inactive; LMPTP block: inactive; DNMT1 block: inactive

How did O=C1c2ccccc2C(=O)N1CC(O)CN1CCOCC1 (stereo unspecified) do in these assays?
SUMO1 PPI mod: inactive; Scp-1 inhibitor: inactive; STEP inh: inactive; LMPTP block: inactive; DNMT1 block: inactive

Results for CC1CN(S(=O)(=O)c2cccc(C(=O)OCc3cc(=O)oc4cc(O)ccc34)c2)CC(C)O1 (stereo unspecified) ?
SUMO1 PPI mod: inactive; Scp-1 inhibitor: inactive; STEP inh: inactive; LMPTP block: inactive; DNMT1 block: inactive

Results for COc1ccc(N2CCN(C(=O)C(=O)c3cn(CC(=O)N4CCCCCC4)c4ccccc34)CC2)cc1 ?
SUMO1 PPI mod: inactive; Scp-1 inhibitor: inactive; Casp6 inh: inactive; STEP inh: inactive; LMPTP block: inactive; DNMT1 block: inactive

Results for CCOC(=O)/C=c1\s/c(=C\c2c(OC)ccc3ccccc23)c(=O)n1CC(=O)NCC1CCCO1 (stereo unspecified) ?
SUMO1 PPI mod: inactive; Scp-1 inhibitor: inactive; Casp6 inh: inactive; STEP inh: inactive; LMPTP block: inactive; DNMT1 block: inactive

What do the screens show for `C[C@H](CO)N1C[C@H](C)[C@@H](CN(C)C(=O)Nc2ccc(C(F)(F)F)cc2)Oc2ncc(/C=C/c3ccccc3)cc2C1=O`?
Casp6 inh: 48

What do the screens show for `CN(C)c1ccc(-c2[nH][nH]c(=O)c2NC(=O)c2ccc3ccccc3n2)cc1`?
SUMO1 PPI mod: inactive; Casp6 inh: inactive; STEP inh: inactive; LMPTP block: inactive; DNMT1 block: inactive

How did Cc1ccc(NS(=O)(=O)c2ccc(Br)s2)nc1 do in these assays?
SUMO1 PPI mod: inactive; Scp-1 inhibitor: inactive; Casp6 inh: 37; STEP inh: inactive; LMPTP block: inactive; DNMT1 block: inactive

Results for CCCC(=O)NNC(=O)Nc1ccccc1 ?
SUMO1 PPI mod: inactive; Scp-1 inhibitor: inactive; Casp6 inh: inactive; STEP inh: inactive; LMPTP block: inactive; DNMT1 block: inactive

Results for O=C(/C=C/c1ccco1)NC(=S)Nc1ccc(C(=O)O)cc1 ?
SUMO1 PPI mod: inactive; Scp-1 inhibitor: 52.0; Casp6 inh: 43.8; STEP inh: inactive; LMPTP block: inactive; DNMT1 block: 90.6

How did CC(C)C(=O)N1CCN(c2ccccc2NC(=O)c2cccc3ccccc23)CC1 do in these assays?
SUMO1 PPI mod: inactive; Scp-1 inhibitor: inactive; Casp6 inh: 60; STEP inh: inactive; LMPTP block: inactive; DNMT1 block: inactive

What do the screens show for `Cc1oc(-c2cc(F)ccc2F)nc1CN1CCC(C(=O)N2CCOCC2)CC1`?
SUMO1 PPI mod: 44; Scp-1 inhibitor: inactive; Casp6 inh: inactive; STEP inh: inactive; LMPTP block: inactive; DNMT1 block: inactive

What do the screens show for `COc1cc2c(c(O)c1OC)C1Cc3ccc(OC)c(OC)c3CN1CC2` (stereo unspecified)?
SUMO1 PPI mod: inactive; Casp6 inh: inactive; STEP inh: inactive; LMPTP block: inactive; DNMT1 block: inactive

How did N#C[C@@H]1[C@H](c2ccc(-c3ccc(F)cc3)cc2)[C@@H](CO)N1c1nc(-c2ccccc2)cs1 do in these assays?
Casp6 inh: inactive

Results for CC(C)(CN1CCc2ccccc2C1)NS(=O)(=O)c1ccc(Cl)cc1 ?
SUMO1 PPI mod: 45; Scp-1 inhibitor: inactive; Casp6 inh: inactive; STEP inh: inactive; LMPTP block: inactive; DNMT1 block: inactive

What do the screens show for `O=C(C1=C[C@@H]2[C@H]3C(=O)N(c4cccc(Cl)c4)C(=O)[C@H]3[C@@H](C(=O)c3ccc(Cl)cc3)N2C=C1)c1ccccc1`?
SUMO1 PPI mod: inactive; Scp-1 inhibitor: inactive; STEP inh: inactive; LMPTP block: inactive; DNMT1 block: 68.7

How did O=C(COC(=O)Cc1c(Cl)cccc1Cl)Nc1ccc2[nH]c(=O)[nH]c2c1 do in these assays?
SUMO1 PPI mod: 54.5; Scp-1 inhibitor: inactive; Casp6 inh: inactive; STEP inh: inactive; LMPTP block: inactive; DNMT1 block: inactive

What do the screens show for `O=C(NN=C1CCCC1)c1n[nH]c2c1CCCC2`?
SUMO1 PPI mod: inactive; Scp-1 inhibitor: inactive; Casp6 inh: inactive; STEP inh: inactive; LMPTP block: inactive; DNMT1 block: inactive

How did C[C@@H]1CN([C@@H](C)CO)C(=O)c2c(c3ccccc3n2C)-c2ccccc2CO[C@@H]1CN(C)C(=O)Nc1cccc(Cl)c1Cl do in these assays?
Casp6 inh: inactive

Results for CC1CCc2nc3ccc(S(=O)(=O)N4CCC(C(=O)NCc5ccccc5Cl)CC4)cc3c(C(=O)O)c2C1 (stereo unspecified) ?
SUMO1 PPI mod: inactive; Scp-1 inhibitor: inactive; Casp6 inh: 45; STEP inh: inactive; LMPTP block: inactive; DNMT1 block: inactive

How did CSCCC(NC(=O)COc1ccccc1)C(=O)N(C)CC(=O)Nc1c(C)cccc1C (stereo unspecified) do in these assays?
SUMO1 PPI mod: inactive; Scp-1 inhibitor: inactive; Casp6 inh: 41.9; STEP inh: inactive; LMPTP block: inactive; DNMT1 block: inactive

What do the screens show for `Cc1cc(C)c(S(=O)(=O)Nc2nccs2)c(C)c1`?
SUMO1 PPI mod: 43; Scp-1 inhibitor: inactive; Casp6 inh: inactive; STEP inh: inactive; LMPTP block: inactive; DNMT1 block: inactive

Screens (PubChem)
